Measurements as given in ChEMBL document CHEMBL1121813, “Dihydrochalcone sweeteners. A study of the atypical temporal phenomena” (1981).

What was measured:
Format in all cases: functional
Homo sapiens [1] = organism: Homo sapiens; assay: Experimentally determined perceived intensity of compound at a concentration of 2000 ppm (mean value)
Procedure, shortened: (§1)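 Trained human sensory panel of judges tasted aqueous solutions of the compound. Samples had to be ≥95 weight % pure (HPLC, proton titration, Karl Fischer), non-mutagenic in five Salmonella typhimurium strains with and without microsomal activation, and non-toxic in a single-oral-dose mouse test. Perceived intensity (Ip) was read from time–intensity curves at 4- or 6-s intervals and averaged. Outliers at the 95% level were rejected by t-value. Values reported as mean (2Sm).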

Homo sapiens [2] = organism: Homo sapiens; assay: Number of taste judgments per compound
Homo sapiens [3] = organism: Homo sapiens; assay: Percentage of judgments reporting an aftertaste at a concentration of 2000 ppm and character thereof
Procedure, shortened: (§2)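 Trained judges tasted aqueous solutions of the compounds, which had to be ≥95 weight percent pure and to have passed mutagenicity and single oral dose toxicity screening. The value is the percentage of panel judgments reporting an aftertaste. Where given, its character is recorded as sweet, bitter or bitter-sweet.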

Homo sapiens [4] = organism: Homo sapiens; assay: Intensity calculated on a weight basis relative to an 85500 ppm sucrose solution at a concentration of 1011 ppm (mean value)
Procedure, shortened: (§3)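 Trained human panel tasted aqueous solutions of purity-checked (≥95 weight percent) compounds cleared for mutagenicity and mouse oral toxicity. Weight-basis intensity I_w = perceived intensity × (85500 ppm sucrose / compound concentration in ppm). The mean is reported with 2S_m limits; data deviating excessively at 95% confidence were rejected by the t-value method.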

Homo sapiens [5] = organism: Homo sapiens; assay: Bitter character at a concentration of 1011 ppm (mean value)
Procedure, shortened: (§4)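 Trained human panel tasted aqueous solutions. Each judge reported whether there was an aftertaste and its character (sweet, bitter or bitter-sweet). The value is the percentage of judgments reporting a bitter aftertaste.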

Homo sapiens [6] = organism: Homo sapiens; assay: Other taste character at a concentration of 1011 ppm (mean value)
Procedure, shortened: (§5)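 Trained human panel tasted aqueous solutions of each compound. Aftertaste is scored as the percentage of judgments reporting one, with its character coded sweet (s), bitter (b) or bitter-sweet (bs).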

Homo sapiens [7] = organism: Homo sapiens; assay: Experimentally determined perceived intensity of compound at a concentration of 1011 ppm (mean value); procedure, shortened: as §1
Homo sapiens [8] = organism: Homo sapiens; assay: Sweet / Bitter character at a concentration of 1011 ppm (mean value)
Homo sapiens [9] = organism: Homo sapiens; assay: Percentage of judgments reporting an aftertaste at a concentration of 1011 ppm and character thereof; Bitter-sweet; procedure, shortened: as §2
Homo sapiens [10] = organism: Homo sapiens; assay: Intensity calculated on a molar basis relative to a 0.25 M sucrose solution at a concentration of 1011 ppm (mean value)
Procedure, shortened: (§6)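 Trained human judges tasted aqueous solutions of the test compound; compounds were first required to be ≥95 weight percent pure and free of mutagenicity (five Salmonella typhimurium strains, ± microsomal activation) and of single oral dose mouse toxicity. Molar intensity I_m = perceived intensity × (0.25 M sucrose / compound molar concentration). The mean is reported with 2S_m limits; outliers were rejected at 95% confidence by t-value.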

Homo sapiens [11] = organism: Homo sapiens; assay: Sour character at a concentration of 1011 ppm (mean value)
Homo sapiens [12] = organism: Homo sapiens; assay: Salty character at a concentration of 1011 ppm (mean value)
Homo sapiens [13] = organism: Homo sapiens; assay: Sweet character at a concentration of 1011 ppm (mean value)
Homo sapiens [14] = organism: Homo sapiens; assay: Experimentally determined perceived intensity of compound at a concentration of 690 ppm (mean value); procedure, shortened: as §1
Homo sapiens [15] = organism: Homo sapiens; assay: Intensity calculated on a weight basis relative to an 85500 ppm sucrose solution at a concentration of 2000 ppm (mean value); procedure, shortened: as §3
Homo sapiens [16] = organism: Homo sapiens; assay: Bitter character at a concentration of 2000 ppm (mean value); procedure, shortened: as §4
Homo sapiens [17] = organism: Homo sapiens; assay: Other taste character at a concentration of 2000 ppm (mean value); procedure, shortened: as §5
Homo sapiens [18] = organism: Homo sapiens; assay: Sweet / Bitter character at a concentration of 2000 ppm (mean value)
Homo sapiens [19] = organism: Homo sapiens; assay: Percentage of judgments reporting an aftertaste at a concentration of 2000 ppm; procedure, shortened: as §2
Homo sapiens [20] = organism: Homo sapiens; assay: Sweet character at a concentration of 2000 ppm (mean value)
Procedure, shortened: (§7)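 Trained human sensory panel (Swartz method) tasted dilute aqueous solutions of the compounds, which had to be ≥95 weight percent pure and free of mutagenicity and toxicity. Taste character is reported as the mean value with 2S_m limits. Data deviating excessively at the 95% confidence level were rejected by the t-value method.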

Homo sapiens [21] = organism: Homo sapiens; assay: Intensity calculated on a molar basis relative to a 0.25 M sucrose solution at a concentration of 2000 ppm (mean value); procedure, shortened: as §6
Homo sapiens [22] = organism: Homo sapiens; assay: Salty character at a concentration of 2000 ppm (mean value); procedure, shortened: as §7
Homo sapiens [23] = organism: Homo sapiens; assay: Sour character at a concentration of 2000 ppm (mean value); procedure, shortened: as §7
Homo sapiens [24] = organism: Homo sapiens; assay: Experimentally determined perceived intensity of compound at a concentration of 1000 ppm (mean value); procedure, shortened: as §1
Homo sapiens [25] = organism: Homo sapiens; assay: Percentage of judgments reporting an aftertaste at a concentration of 1000 ppm and character thereof; procedure, shortened: as §2
Homo sapiens [26] = organism: Homo sapiens; assay: Intensity calculated on a weight basis relative to an 85500 ppm sucrose solution at a concentration of 1090 ppm (mean value); procedure, shortened: as §3
Homo sapiens [27] = organism: Homo sapiens; assay: Bitter character at a concentration of 1090 ppm (mean value); procedure, shortened: as §4
Homo sapiens [28] = organism: Homo sapiens; assay: Other taste character at a concentration of 1090 ppm (mean value); procedure, shortened: as §5
Homo sapiens [29] = organism: Homo sapiens; assay: Experimentally determined perceived intensity of compound at a concentration of 1090 ppm (mean value); procedure, shortened: as §1
Homo sapiens [30] = organism: Homo sapiens; assay: Percentage of judgments reporting an aftertaste at a concentration of 1090 ppm; procedure, shortened: as §2
Homo sapiens [31] = organism: Homo sapiens; assay: Sweet character at a concentration of 1090 ppm (mean value)
Homo sapiens [32] = organism: Homo sapiens; assay: Intensity calculated on a molar basis relative to a 0.25 M sucrose solution at a concentration of 1090 ppm (mean value); procedure, shortened: as §6
Homo sapiens [33] = organism: Homo sapiens; assay: Salty character at a concentration of 1090 ppm (mean value)
Homo sapiens [34] = organism: Homo sapiens; assay: Sour character at a concentration of 1090 ppm (mean value)
Homo sapiens [35] = organism: Homo sapiens; assay: Sweet / Bitter character at a concentration of 1090 ppm (mean value)
Homo sapiens [36] = organism: Homo sapiens; assay: Sweet character at a concentration of 720 ppm (mean value)
Homo sapiens [37] = organism: Homo sapiens; assay: Experimentally determined perceived intensity of compound at a concentration of 720 ppm (mean value); procedure, shortened: as §1
Homo sapiens [38] = organism: Homo sapiens; assay: Percentage of judgments reporting an aftertaste at a concentration of 720 ppm and character thereof
Homo sapiens [39] = organism: Homo sapiens; assay: Intensity calculated on a weight basis relative to an 85500 ppm sucrose solution at a concentration of 720 ppm (mean value); procedure, shortened: as §3
Homo sapiens [40] = organism: Homo sapiens; assay: Bitter character at a concentration of 720 ppm (mean value); procedure, shortened: as §4
Homo sapiens [41] = organism: Homo sapiens; assay: Intensity calculated on a molar basis relative to a 0.25 M sucrose solution at a concentration of 720 ppm (mean value); procedure, shortened: as §6
Homo sapiens [42] = organism: Homo sapiens; assay: Sour character at a concentration of 720 ppm (mean value)
Homo sapiens [43] = organism: Homo sapiens; assay: Sweet / Bitter character at a concentration of 720 ppm (mean value); 50/50
Homo sapiens [44] = organism: Homo sapiens; assay: Salty character at a concentration of 720 ppm (mean value)
Homo sapiens [45] = organism: Homo sapiens; assay: Other taste character at a concentration of 720 ppm (mean value); procedure, shortened: as §7

`COc1ccc(CCC(=O)c2c(O)cc(OC(CC(O)CO)C(=O)[O-])cc2O)cc1O.[Na+]` (configuration not stated) was tested, and the IP (Homo sapiens [1]) was 0, the Judgments (Homo sapiens [2]) was 1 and the Judgments (Homo sapiens [3]) was 0.
With `COc1ccc(CCc2noc3cc(OCCCS(=O)(=O)[O-])cc(O)c23)cc1O.[K+]` the IW (Homo sapiens [4]) was 41, the Taste character (Homo sapiens [5]) was 38 and the Taste character (Homo sapiens [6]) was 21. It also gave an IP (Homo sapiens [7]) of 0.49, a Taste character (Homo sapiens [8]) of 52 and a Judgments (Homo sapiens [2]) of 12. For the same compound, the Judgments (Homo sapiens [9]) was 100, the IM (Homo sapiens [10]) was 56 and the Taste character (Homo sapiens [11]) was 0. For the same compound, the Taste character (Homo sapiens [12]) was 0 and the Taste character (Homo sapiens [13]) was 41.
`COc1ccc(/C=C/C(=O)c2c(O)cc(OCC(=O)[O-])cc2O)cc1O.[Na+]` showed an IP (Homo sapiens [14]) of 0 and a Judgments (Homo sapiens [2]) of 1.
With `COc1ccc(C2OC[C@@H]3OC(O)[C@@H](O)[C@H](O)[C@H]3O2)cc1O` (some centres not stated) the IW (Homo sapiens [15]) was 10, the Taste character (Homo sapiens [16]) was 100 and the Taste character (Homo sapiens [17]) was 0. It also gave an IP (Homo sapiens [1]) of 0.3, a Taste character (Homo sapiens [18]) of 0 and a Judgments (Homo sapiens [2]) of 1. It also gave a Judgments (Homo sapiens [19]) of 0, a Taste character (Homo sapiens [20]) of 0 and an IM (Homo sapiens [21]) of 10. For the same compound, the Taste character (Homo sapiens [22]) was 0 and the Taste character (Homo sapiens [23]) was 0.
Work on `COc1ccc(CNC(=O)c2c(O)cc(O)cc2O)cc1O` yielded an IP (Homo sapiens [24]) of 0, a Judgments (Homo sapiens [2]) of 1 and a Judgments (Homo sapiens [25]) of 0.
For `COc1ccc(C2CC(=O)c3c(O)cc(OCCCS(=O)(=O)[O-])cc3O2)cc1O.[K+]` (configuration not stated), the IW (Homo sapiens [26]) was 40, the Taste character (Homo sapiens [27]) was 25 and the Taste character (Homo sapiens [28]) was 0. The IP (Homo sapiens [29]) was 0.5, the Judgments (Homo sapiens [2]) was 1 and the Judgments (Homo sapiens [30]) was 0. It also gave a Taste character (Homo sapiens [31]) of 75, an IM (Homo sapiens [32]) of 50 and a Taste character (Homo sapiens [33]) of 0. For the same compound, the Taste character (Homo sapiens [34]) was 0 and the Taste character (Homo sapiens [35]) was 75.
With `COc1ccc(CCC(=O)c2c(O)cc(OCCCN)cc2O)cc1O` the Taste character (Homo sapiens [36]) was 50, the IP (Homo sapiens [37]) was 1.5 and the Judgments (Homo sapiens [38]) was 100. The IW (Homo sapiens [39]) was 180, the Taste character (Homo sapiens [40]) was 50 and the IM (Homo sapiens [41]) was 190. It also gave a Taste character (Homo sapiens [42]) of 0, a Judgments (Homo sapiens [2]) of 1 and a Taste character (Homo sapiens [43]) of 50. For the same compound, the Taste character (Homo sapiens [44]) was 0 and the Taste character (Homo sapiens [45]) was 0.
